# CHOP UPR activ: activators of apoptotic arm of unfolded protein response (CHOP) | CHO-CHOP luciferase reporter, UPR activation, luminescence; percent of tunicamycin response over DMSO baseline | activation, % at 10 µM | 330,000 tested, 0.34% active | AID 449763;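 active = at 10 µM dose, activation of 40% or more, normalized to positive control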;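 note: 100% = tunicamycin at 10 µg/mL and 0% = DMSO alone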
#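 assay system = CHO CHOP reporter cells | amount = 500 CHO-CHOP cells per well | buffer or medium = F12 with 10% FBS | incubation = 16-18 h cell attachment, then 6 h compound exposure, 37 °C | detection = luminescence read with Steady-Glo | read-out = percent activation relative to tunicamycin control | controls = tunicamycin high control, DMSO low control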
# CSC inhib: cancer stem cell inhibition. cancer stem cell-like cells viability, luminescence. inhibition, % at 7.5 µM. 300,000 tested, 1.1% active; in the data active = inhibition above about 75%; inconclusive = no clear call, values can overlap the other calls; tested in HMLE shEcad cells
# T cruzi inh: T. cruzi replication inhibition | T. cruzi beta-gal in NIH3T3, luminescence, 90 h | inhibition, % (concentration not given with the values) | 300,000 tested, 1.4% active | AID 1885;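 active = mean inhibition across valid replicates above about 55%, limit read from the data; inconclusive = mean below that limit but half or more replicates reach it; inactive = mean below it, under half of replicates reach it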;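 note: signal also drops with host cell toxicity which is not excluded here; 0% = plate median of DMSO wells and 100% = zero luminescence signal; higher percent means less beta-gal luminescence so fewer parasites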
#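 assay system = mouse NIH/3T3 fibroblasts infected with β-gal-expressing T. cruzi Tulahuen C4 | input = 5,000 NIH/3T3 host cells per well | buffer or medium = DMEM plus 2% FBS | timing = 3 h host attachment, then at least 90 h co-culture | measured by = GalScreen luminescence, 60 min | evaluation = luminescence reflecting intracellular parasite burden, expressed as percent inhibition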
# Beta cell apopt: beta cell apoptosis inhibition; INS-1E cytokine-induced death, ATP luminescence, 48 h; percent of positive-control rescue, neutral wells zero; protection from apoptosis, % (test concentration not listed); AID 435005; 300,000 tested, 0.8% active;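 active = Every replicate reaches about 75%, or at least half do and their mean reaches it too, limit read from the data; inconclusive = At least half of replicates reach the limit but their mean does not; inactive = Under half of replicates reach the limit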;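 note: 0% = cytokine-treated negative control wells and 100% = positive control rescue; higher means more ATP so stronger rescue from cytokine killing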
# Mdm2 MdmX PPI: disrupts the human Mdm2-MdmX interaction. SaOS-2 split-luciferase Mdm2/MdmX complementation, luminescence. inhibition, % at 8 µM. 330,000 tested, 3% active;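 active = inhibition of at least 50% at 8 µM in the primary screen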
# Target sequence (O15151 whole entry, looked up): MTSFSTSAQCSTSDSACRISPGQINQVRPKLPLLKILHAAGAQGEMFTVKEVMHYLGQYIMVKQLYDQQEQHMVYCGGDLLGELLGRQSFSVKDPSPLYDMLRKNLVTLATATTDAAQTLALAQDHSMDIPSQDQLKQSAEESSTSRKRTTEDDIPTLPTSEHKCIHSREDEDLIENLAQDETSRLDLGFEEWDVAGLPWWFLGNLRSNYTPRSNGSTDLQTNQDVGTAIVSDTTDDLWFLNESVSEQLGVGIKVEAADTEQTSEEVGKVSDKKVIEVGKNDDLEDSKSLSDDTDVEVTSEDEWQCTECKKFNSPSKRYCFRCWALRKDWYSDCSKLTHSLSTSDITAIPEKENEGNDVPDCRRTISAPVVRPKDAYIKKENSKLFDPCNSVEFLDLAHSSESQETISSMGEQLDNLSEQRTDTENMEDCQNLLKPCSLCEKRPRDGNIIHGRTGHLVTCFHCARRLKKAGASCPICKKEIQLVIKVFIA
# Target sequence (Q00987 whole entry, looked up): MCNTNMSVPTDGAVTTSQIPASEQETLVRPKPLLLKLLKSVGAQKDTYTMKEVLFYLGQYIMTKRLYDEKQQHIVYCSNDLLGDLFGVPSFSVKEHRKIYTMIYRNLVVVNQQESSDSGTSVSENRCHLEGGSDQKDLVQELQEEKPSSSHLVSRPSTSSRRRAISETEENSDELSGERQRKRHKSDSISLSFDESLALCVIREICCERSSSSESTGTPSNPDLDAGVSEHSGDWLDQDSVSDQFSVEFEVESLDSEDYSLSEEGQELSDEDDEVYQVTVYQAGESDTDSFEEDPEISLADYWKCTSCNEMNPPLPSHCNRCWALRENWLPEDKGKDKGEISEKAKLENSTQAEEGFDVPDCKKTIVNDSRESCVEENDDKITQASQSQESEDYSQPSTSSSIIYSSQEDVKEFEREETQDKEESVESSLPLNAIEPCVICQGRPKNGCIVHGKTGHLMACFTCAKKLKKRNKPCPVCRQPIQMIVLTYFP
# UPR XBP1 act: activators of adaptive arm of unfolded protein response (XBP1). CHO-XBP1 luciferase reporter, IRE1-XBP1 UPR activation, luminescence; percent of tunicamycin response, DMSO as zero. activation, % at 20 µM. 330,000 tested, 0.33% active. AID 463104;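 active = versus positive control, 20 µM dose yields 30% or more activation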;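 note: 100% = tunicamycin at 10 µg/mL and 0% = DMSO only wells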
#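 Material: CHO-XBP1 cells stably carrying IRE1-XBP1-driven luciferase reporter / Amount: 1000 cells per well / Compound: 20 µM, 1% DMSO / Times: 6 h treatment, 37 °C / Detection: luciferase luminescence / Measure: % activation of reporter signal versus tunicamycin and DMSO controls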
# Mdm2 MdmX conf: confirmation of human Mdm2/MdmX interaction inhibitors; shares compounds with Mdm2 MdmX PPI; Mdm2-MdmX binding, luminescent assay; inhibition, % at 8 µM; 10,000 tested, 55% active; AID 489028; in the data active = inhibition above about 40%
# Full FLuc ctr: inhibits full-length luciferase, flagging false Mdm2/MdmX hits. SaOS-2 full-length luciferase counterscreen, luminescence. inhibition, % at 8 µM. 6,200 tested, 77% active. shares compounds with Mdm2 MdmX PPI;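 active = mean inhibition at 8 µM reaching about 37%, which flags the compound as non-specific, limit read from the data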;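 note: p53-null SaOS-2 cells with luciferase driven by a doxycycline-inducible promoter; compound on cells about two nights before reading with doxycycline added after day one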
# An asterisk follows results filed as active; ? = inconclusive; . = not tested or not shown; + = active, no number; ! = a repeat was not active. Compounds with a hit are over-represented: about 5% of the library has one in this group of screens.
SMILES,CHOP UPR activ,CSC inhib,T cruzi inh,Beta cell apopt,Mdm2 MdmX PPI,UPR XBP1 act,Mdm2 MdmX conf,Full FLuc ctr
COC(=O)c1c(-c2cccc3ccccc23)csc1NC(=O)Cc1ccc(OC)c(OC)c1,4,37,57*,24,62*,-1,51*,48*
CCOc1cc(CNC2CCCC2)cc(Cl)c1OCc1ccc(F)cc1,0,44,-13,18,58*,0,44*,80*
CN1CCC(N(C)S(=O)(=O)c2ccc(NC(=O)c3ccc(S(=O)(=O)N(C)C)cc3)cc2)CC1,0,-24,.,-13,-9,0,.,.
COc1ccc(C2(c3ccc(OC)cc3)NC(=O)N(CC(=O)NC(C)C)C2=O)cc1,2,-29,-13,3,-2,4,.,.
COc1ccc2[nH]c(=O)cc(C(=O)O)c2c1,0,-5,-9,-6,8,1,.,.
CCOC(=O)c1ccc2nc(Nc3nc4ccc(F)cc4s3)sc2c1,-9,56,-3,-5,82*,-9,60*,11
COc1cc(NS(=O)(=O)c2ccc3c(c2)oc(=O)n3C)cc(OC)c1OC,-3,23,-7,3,57*,-2,20,.
CCCS(=O)(=O)c1ncc(Cl)c(C(=O)Nc2ccc(S(=O)(=O)Nc3ncccn3)cc2)n1,-2,-1,-3,1,7,1,.,.
COc1cccc(/C=N/NC(=O)CCn2c3ccccc3c3ccccc32)c1,-3,-2,0,-2,11,-1,.,.
O=C1C=C(c2ccccc2)C[C@H](c2cccs2)[C@H]1n1nnc([N+](=O)[O-])n1,4,.,49,52,71*,0,57*,60*
Nc1nonc1-c1nc2ccccc2n1CC(=O)Nc1ccccc1,-1,8,-4,1,78*,-5,69*,25
COc1cc(-c2nnc(SCC(=O)N(C)C3CCS(=O)(=O)C3)o2)cc(OC)c1OC (stereo not drawn),0,20,-11,17,5,-1,.,.
CN(C)CCCNc1cc(-c2ccccc2)nc2cc(-c3cccc(F)c3)nn12,5,10,49,10,63*,-2,35,51*
O=C(NCC1CCCO1)c1ccc2c(=O)n(Cc3cccc(Br)c3)c(=S)[nH]c2c1 (stereo not drawn),-1,22,3,20,58*,5,30,.
O=C(CC1C[C@H](C(=O)N2CCCCC2)[C@@]2(CCc3ccccc3)c3[nH]c4ccccc4c3CCN2C1=O)NCc1ccco1 (stereo partly drawn),6,.,.,14,52*,1,18,.
COc1ccc(-c2ccc(C#N)c(OC(=O)c3c(Cl)cccc3Cl)n2)cc1,-3,46,-7,-1,64*,-1,28,.
C=CCOc1ccc(/C=C/C(=O)OCC(=O)N(C)CC(=O)Nc2ccc(F)cc2)cc1,3,-4,-1,-2,8,0,.,.
COc1ccc(C(=O)N=C2SC3CS(=O)(=O)CC3N2Cc2ccc(F)cc2)cc1 (stereo not drawn),1,-18,23,0,51*,-3,41*,65*
O=C(C[C@H]1C[C@H](C(=O)N2CCOCC2)[C@@]2(CCC3CCCC3)c3[nH]c4cc(-c5ccco5)ccc4c3CCN2C1=O)NCC12CC3CC(CC(C3)C1)C2,2,.,.,.,54*,5,19,.
COC(=O)/C(=C\Nc1ccc(OC)cc1)NC(=O)c1ccc(Cl)cc1Cl,-3,2,-11,-1,16,-1,.,.
C=Cn1nc(C)c2ccccc2c1=O,2,-9,-2,-5,22,2,.,.
COC(=O)c1ccc2nc(NC(=O)C(C)C)sc2c1,5,1,45,-3,-73,3,.,.
Cc1ccc(-c2nnc(NC(=O)Cc3ccc(F)cc3)o2)c(C)c1,-2,39,-29,-3,34,-2,.,.
Cc1c(NS(=O)(=O)c2cc(NC(=O)CCN3CCCC(C)C3)ccc2Cl)c(=O)n(-c2ccccc2)n1C (stereo not drawn),0,-11,-7,-2,-13,-1,.,.
Cn1nnnc1Sc1ncnc2scc(-c3ccccc3)c12,0,-5,-55,-14,78*,-1,-2,.
SMILES,CHOP UPR activ,CSC inhib,T cruzi inh,Beta cell apopt,Mdm2 MdmX PPI,UPR XBP1 act,Mdm2 MdmX conf,Full FLuc ctr
C[C@@H](C(=O)N1CCN(Cc2ccc3c(c2)OCO3)CC1)n1nnc2ccccc2c1=O,1,4,-16,-2,17,-3,.,.
Nc1ncc(-c2ccccc2)c(-c2ccc(O)cc2O)n1,-2,2,-7,-13,61*,1,31,.
Cn1c(=O)cc(OCCCC(=O)NCc2ccccn2)c2ccccc21,0,-18,-1,-4,17,0,.,.
COc1cc(C(CC(=O)Nc2cccc(C)n2)N2Cc3ccccc3C2=O)cc(OC)c1OC (stereo not drawn),1,4,7,-1,-36,-6,.,.
COc1ccc(NC(=O)C#Cc2ccccc2)cc1OC,20,19,14,-11,57*,0,34,.
CCCC1=C(C(=O)OCC)C(c2cc(Cl)cc(OC)c2OCc2ccccc2)NC(=O)N1 (stereo not drawn),0,42,54,6,25,-3,.,.
COc1ccc(NS(=O)(=O)c2cc(NC(=O)c3ccc(Cl)cc3)ccc2N2CCOCC2)cc1,1,71,.,31,82*,-4,67*,27
Cc1ccc(NC(=O)CNc2cccc(S(=O)(=O)N3CCOCC3)c2)cc1F,2,-4,2,.,34,-2,.,.
Cc1cc(N2CCOCC2)c2c(N)c(Br)cc(C)c2n1,-1,8,18,-13,74*,1,71*,35
COc1ccccc1N1CCN(C(=O)c2ccc3c(=O)n(Cc4ccco4)c(=S)[nH]c3c2)CC1,3,4,-2,-3,19,-2,.,.
COc1ccc(NC(=O)NNC(=O)c2ccc(-c3ccccc3)cc2)cc1,1,-5,-4,-3,59*,-2,28,.
CC(=O)c1cccc(NS(=O)(=O)c2ccc(-c3cnc(C4CC4)o3)cc2)c1,0,63,-17,45,48,-5,.,.
Cc1ccc(-c2c(C#N)c(N)n3c(nc4ccccc43)c2C#N)cc1,4,71,26,80*,77*,3,55*,58*
CCC1CCCCN1CCCNC(=O)c1cc2c(=O)[nH]c3ccccc3c2n1C (stereo not drawn),-1,10,25,0,2,5,.,.
